Screening data from PubChem BioAssay.
In the library only some 2.9% were active in any assay of this set; here they are far more common.
PKA inh – PKA (human) kinase inhibition; P17612; PKA Kemptide phosphorylation, Kinase-Glo ATP luminescence; inhibition, % at 6 µM; 65,000 compounds, 0.1% hits; AID 524;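 active = inhibition above the screen-wide mean inhibition plus 3 SD, cut at about 21% in these data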
JNK3 blocker – inhibitors of human JNK3 kinase | P53779 | 60,000 compounds, 0.61% hits | purified JNK3 kinase activity, HTS | inhibition, % at 8 µM; in the data active = inhibition above about 17%;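 also: 0% = DMSO and 100% = reference inhibitor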
SF-1 act – activates the human nuclear receptor SF-1; AID 522; activation, % at 10 µM; 65,000 compounds, 1.9% hits; CHO-K1 Gal4-SF-1 LBD luciferase reporter; % increase over DMSO SF-1-specific signal; Q13285;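 active = activation above the mean activation of all tested compounds plus 3 SD, cut at about 50% in these data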
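Test system: CHO-K1 cells co-transfected with Gal4 DBD–human SF-1 LBD, 5xGal4 luciferase reporter. Quantity: 4,000 cells per well. Compound: 10 µM only. Incubation: compound added 1 h post-seeding, 20 h exposure at 37 °C, 5% CO2. Detection: SteadyLite luciferase luminescence. Replication: one test per compound.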
RORa activator – activators of human nuclear receptor RORA; P35398; CHO-K1 Gal4-RORA LBD luciferase reporter, luminescence; percent increase over mock-subtracted basal signal; activation, % at 10 µM; 65,000 compounds, 1.5% hits; AID 560;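 active = activation above the mean of all tested compounds plus 3 SD, cut at about 49% in these data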;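 also: 0% = DMSO-treated RORA cells and 100% = added signal equal to DMSO minus mock-transfected cells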
ROCK2 blocker – ROCK2 (human) kinase inhibition. purified ROCK2, Kinase-Glo ATP depletion luminescence. inhibition, % at 6 µM. 60,000 compounds, 0.35% hits;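 active = inhibition above the screen-wide mean inhibition plus 3 SD, cut at about 18% in these data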;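 also: plate controls were DMSO wells for no effect and Y-27632 control wells after no-enzyme background subtraction for full effect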
Htt clearance – compounds clearing mutant huntingtin protein | 47,000 compounds, 0.42% hits | HeLa Exon1htt(103Q)mCFP, aggregate imaging; zero = plate's median compound well | inhibition, % at 1.5 µM | AID 853;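 active = inhibition of aggregate fluorescence above about 70%, also judged a hit by eye on the cell image, limit read from the data, passing the limit was not always enough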;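 also: cells exposed to compound for three days before fixation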
The depositor's hits bear a star; . = no result shown.

SMILES | PKA inh | JNK3 blocker | SF-1 act | RORa activator | ROCK2 blocker | Htt clearance
CCOC(=O)C1CCN(S(=O)(=O)c2ccc(-c3nc4ccccc4s3)s2)CC1 | 7.1 | -1.1 | 67.9* | 10.4 | 6.3 | .
O=C1CCCc2nn(-c3ccccc3)c(-c3ccncc3)c21 | 6.0 | 30.1* | -16.4 | -11.9 | 1.5 | 7.6
Cc1ccc(C2/C(=C(/O)c3cnn(-c4ccccc4)c3C)C(=O)C(=O)N2CCN2CCOCC2)o1 (stereo unspecified) | 2.2 | -6.0 | 54.5* | 21.8 | 4.0 | .
O=C(OCC(=O)N1CCCCCC1)c1n[nH]c(=O)c2ccccc12 | 0.5 | -2.1 | -9.1 | -11.6 | 1.1 | .
O=C(c1ccco1)N1CCN(c2ccc(Cl)cc2)CC1 | 5.6 | 2.4 | 46.1 | 98.2* | 6.2 | 37.3
CC1(C)CC(=O)C(C=Nc2ccc3c(c2)OCO3)=C(O)C1 | -9.0 | -9.1 | 72.4* | 65.4* | -3.6 | .
CCN(CC)c1ccc2cc(-c3nnc(-c4ccncc4)o3)c(=O)oc2c1 | 3.7 | 0.6 | 73.2* | 25.0 | 0.6 | 20.9
COC(=O)c1c(-c2cccs2)csc1NC(=O)CN1CCOCC1 | 6.2 | 23.2* | 0.1 | 19.3 | 5.8 | .
COc1ccc(N=CC2=C(O)CCCC2=O)cc1 | -5.8 | -0.8 | 52.2* | 14.9 | -2.0 | -17.4
c1ccc2oc(SCc3cn4ccsc4n3)nc2c1 | 0.3 | -5.9 | 46.4 | 29.9 | -0.3 | .
Cn1c(CNc2ccc(Cl)cc2)nc2ccccc21 | 0.7 | -3.0 | 59.0* | 36.9 | 4.1 | 9.0
c1ccc(OCCCc2nc(-c3ccncc3)no2)cc1 | 12.4 | -1.1 | -4.0 | -12.2 | 18.3* | -41.6
Cc1cccc(N(C)C(=O)c2cc3cc4ccc(C)cc4nc3o2)c1 | 6.5 | -5.8 | 36.4 | 23.1 | 2.0 | .
CCN(CC)CCN1C(=O)C(=O)/C(=C(/O)c2cnn(-c3ccccc3)c2C)C1c1ccc(C)o1 (stereo unspecified) | . | . | . | . | . | -0.1
CN(C)C(=O)c1ccc2c(c1)n(C)c(=O)n2C | . | . | . | . | . | -58.9
O=C(Nc1nccs1)c1ccc(Br)o1 | 11.3 | 18.1* | 64.7* | 23.6 | 4.4 | .
c1ccc(-c2noc(-c3cccnc3)n2)nc1 | -9.7 | 4.4 | -2.7 | 19.5 | -37.6 | .
CCN(CC)c1ccc2cc(C(N)=O)c(=O)oc2c1 | . | . | . | . | . | 4.8
O=C(Nc1cccc2ccccc12)c1cnccn1 | 0.1 | 2.4 | 62.7* | 15.4 | 3.5 | .
Cc1cc(NC(=O)NC(=O)c2cccc(OC(F)(F)C(F)F)c2)n[nH]1 | -4.1 | 2.6 | 81.3* | 52.4* | -1.6 | 29.6
c1ccc(CNc2ncnc3c2ncn3C2CCCCO2)cc1 (stereo unspecified) | 4.2 | . | 60.4* | 68.5* | . | .
CCOC(=O)C1CCCN(C(=O)CN2CCN(Cc3ccc(Cl)cc3)C2=O)C1 (stereo unspecified) | 3.3 | . | 8.5 | -13.4 | . | .
COc1ccc(C(=O)Nc2nncs2)cc1S(=O)(=O)N1CC(c2ccccc2)CC1=O (stereo unspecified) | 11.7 | -4.5 | 6.4 | 0.4 | 8.9 | -4.5
O=C(CN1C(=O)NC2NC(=O)NC21)NC1CCCCC1 (stereo unspecified) | -0.8 | 4.3 | 7.9 | -5.5 | 4.2 | .
Cc1ccc(C(=O)c2oc3ccccc3c2N)cc1 | . | . | . | . | . | 30.8
SMILES | PKA inh | JNK3 blocker | SF-1 act | RORa activator | ROCK2 blocker | Htt clearance
CCOc1ccc(NS(=O)(=O)c2ccc3[nH]cc(C(=O)NCC4CCCO4)c(=O)c3c2)cc1 (stereo unspecified) | 2.8 | -3.1 | -1.3 | -14.8 | 2.0 | -17.6
N#Cc1ccc(CSc2nnc(Nc3ccccc3)s2)cc1 | 5.8 | -0.6 | 10.0 | 3.1 | 3.5 | .
CCOC(=O)c1ccccc1NC(=O)CSc1nc2ccccc2o1 | 6.3 | -0.9 | 3.8 | -8.9 | 3.4 | .
Cc1ccc(NS(=O)(=O)c2ccc(OCC(=O)Nc3cccc([N+](=O)[O-])c3)c(C)c2)cc1 | . | . | . | . | . | 31.6
Cc1cccc(NC(=O)c2cnc3n(c2=O)CCS3)c1 | -4.5 | -0.5 | 24.4 | 75.8* | -1.5 | .
Oc1[nH]c2ccccc2c1C=Nc1ccc2c(c1)OCO2 | 5.7 | 36.4* | 62.5* | 84.2* | 4.9 | .
O=C(CSc1nc2c(c(=O)[nH]1)CCC2)Nc1cccc(Cl)c1 | 13.9 | 3.6 | -5.2 | 17.9 | 7.3 | 36.7
Cn1cnc2cc(NC(=O)c3ccc(Cl)cc3)ccc21 | 1.2 | -0.1 | 66.9* | 79.1* | 9.2 | .
COC(=O)C1C(=O)c2c([nH]c(C(=O)OCC3CCCO3)c2C)CC1C (stereo unspecified) | -3.1 | -1.0 | 47.1 | 46.5 | 1.8 | .
O=C(O)CSc1ncnc2c1oc1ccccc12 | . | . | . | . | . | 10.2
CCc1cc(=O)oc2c(C)c(OCC(=O)N3CCCc4ccccc43)ccc12 | . | . | . | . | . | 28.2
